Publication PMC5509056 (FEBS letters, 2017)

Assays:
[1] = tested on: supraoptic nucleus (SON) neurons; μ receptor; assay: Whole cell patch clamp, evoked outward / holding current in SON neurons; assay type: cell-based, rat (Sprague Dawley); details: for holding current response in SON: 1 μM, six cells in the SON
[2] = tested on: mu-opioid receptor (MOR); details: endomorphins EM1 and EM2; ref [5], [6], [7]; cited from earlier work
[3] = tested on: rat hippocampus membranes; assay: Agonist-stimulated [^35S]GTPγS binding in rat hippocampus membranes; assay type: biochemical, rat (Wistar)
[4] = tested on: rostral supraoptic nucleus (SON) cells; assay: Spontaneous firing rate; assay type: cell-based, rat (Sprague Dawley); details: 1 μM, six cells in the SON
Summary of the method: (§1)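 Coronal hypothalamic slices (250 μm) came from halothane-anaesthetised 20–24-day-old rats, cut in ice-cold sucrose ACSF and warmed to 35°C over 30 min. Slices were held submerged in 32°C ACSF (MgCl2 1.2, CaCl2 2.4 mM) gassed with 95% O2/5% CO2. Neurons were visualised by IR-DIC and patched with 5–8 MΩ pipettes (K-gluconate internal, pH 7.2) for whole-cell current and/or voltage clamp.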

[5] = tested on: suprachiasmatic nucleus (SCN) cells; assay: Spontaneous firing rate; assay type: cell-based, rat (Sprague Dawley); details: 1 μM, six cells in the SCN
Summary of the method: as §1

[6] = tested on: suprachiasmatic nucleus (SCN) cells; assay: Whole cell patch clamp, holding current in SCN neurons; assay type: cell-based, rat (Sprague Dawley); details: 1 μM, six cells in the SCN

| Molecule | binding affinity and selectivity to MOR (in words) [2] | SFR response in SON [4] | SFR response in SCN [5] | holding current response in SON [1] | holding current response in SCN [6] | other results |
| --- | --- | --- | --- | --- | --- | --- |
| CTOP [reference compound] |  |  |  |  |  | Mx-1 evoked current amplitude in presence of CTOP ([1]; CTOP 100 nM added to bath with 100 nM Mx-1, six SON neurons): 3.8 ± 2.0 pA |
| Tyr-Pro-Phe-Phe-NH2 [EM2] | high binding affinity and selectivity to the mu-opioid receptor |  |  |  |  |  |
| NH2-PPPRSPYSGKGLGPGNLLHSALLPIHCICLC-COO^- [Mx-3] |  | no measurable difference | no measurable difference | no measurable difference | no measurable difference | agonist-stimulated activity of Mx-3 compared with Mx-1 ([3]; [^35S]GTPγS, rat hippocampus membranes, comparison with Mx-1, discussion): greater than that displayed by Mx-1; [^35S]GTPγS binding at high concentrations (decrease) ([3]; high concentrations, for Mx-1: 1.2, 2.4 and 4.8 μM): not observed |
| C=CCN1CC[C@]23c4c5ccc(O)c4O[C@H]2C(=O)CC[C@@]3(O)[C@H]1C5 [naloxone, reference compound] |  |  |  |  |  | inhibition of agonist effect of Mx-1 in promoting incorporation of γ-GTP ([3]; naloxone saturating concentrations (10 μM) with Mx-1): inhibited the agonist effect of Mx-1 |
| NH2-TSRTDGTQS-COO^- [Mx-2] |  | no measurable difference | no measurable difference | no measurable difference | no measurable difference |  |
| Tyr-Pro-Trp-Phe-NH2 [EM1] | high binding affinity and selectivity to the mu-opioid receptor |  |  |  |  |  |
